# Measured values published in ChEMBL document CHEMBL5058577, “EUbOPEN Chemogenomics Library 2 (Multiplex)” (2022).
# System: Fibroblast
# Experiment: Multiplex assay against human fibroblast
# Type: toxicity, cell-based
# In short: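 With compound added, live cells were imaged on a CQ1 microscope at 37°C and 5% CO2; staining with Hoechst33342, BioTracker Green Microtubule Cytoskeleton Dye, MitoTracker Red and Annexin V Alexa Fluor 680 had been done at seeding. The CellPathfinder machine-learning gating scheme split cells into Hoechst high-intensity objects or normal cells, normal cells into healthy, pyknosed or fragmented nuclei, and pyknosed cells into mitotic or apoptotic. The tubulin, mitochondrial-mass and membrane-permeability phenotypes are per cents of healthy-nucleus cells.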
# [1] = 12 h, 1 µM, compound concentration 1 uM, replicate 1
# [2] = 12 h, 1 µM, compound concentration 1 uM, replicate 2
# [3] = 12 h, 10 µM, compound concentration 10 uM, replicate 1
# [4] = 12 h, 10 µM, compound concentration 10 uM, replicate 2
# [5] = 24 h, 1 µM, compound concentration 1 uM, replicate 1
# [6] = 24 h, 1 µM, compound concentration 1 uM, replicate 2
# [7] = 24 h, 10 µM, compound concentration 10 uM, replicate 1
# [8] = 24 h, 10 µM, compound concentration 10 uM, replicate 2
# [9] = 48 h, 1 µM, compound concentration 1 uM, replicate 1
# [10] = 48 h, 1 µM, compound concentration 1 uM, replicate 2
# [11] = 48 h, 10 µM, compound concentration 10 uM, replicate 1
# [12] = 48 h, 10 µM, compound concentration 10 uM, replicate 2
smiles,measurement,setting,value
N[C@@]1(C(=O)O)CO[C@H]2[C@H](C(=O)O)[C@H]21 [LY-379268],Population Apoptotic (%),[1],22%
same,Population Fragmented Nuclei (%),[1],17%
same,Population Healthy Nuclei (%),[1],70%
same,Population Hoechst High Intensity Objects (%),[1],1%
same,Population Membrane Permeable-Phenotype (%),[1],0%
same,Population Mitochondria Different-Phenotype (%),[1],2%
same,Population Mitotic Cells (%),[1],77%
same,Population Normal (%),[1],98%
same,Population Pyknosed Nuclei (%),[1],11%
same,Population Tubulin-Different-Phenotype (%),[1],25%
same,Total Cell Count,[1],156
same,Population Apoptotic (%),[2],44%
same,Population Fragmented Nuclei (%),[2],33%
same,Population Healthy Nuclei (%),[2],43%
same,Population Hoechst High Intensity Objects (%),[2],10%
same,Population Membrane Permeable-Phenotype (%),[2],5%
same,Population Mitochondria Different-Phenotype (%),[2],1%
same,Population Mitotic Cells (%),[2],55%
same,Population Normal (%),[2],89%
same,Population Pyknosed Nuclei (%),[2],22%
same,Population Tubulin-Different-Phenotype (%),[2],45%
same,Total Cell Count,[2],145
same,Population Apoptotic (%),[3],29%
same,Population Fragmented Nuclei (%),[3],15%
same,Population Healthy Nuclei (%),[3],69%
same,Population Hoechst High Intensity Objects (%),[3],3%
same,Population Membrane Permeable-Phenotype (%),[3],0%
same,Population Mitochondria Different-Phenotype (%),[3],3%
same,Population Mitotic Cells (%),[3],70%
same,Population Normal (%),[3],96%
same,Population Pyknosed Nuclei (%),[3],14%
same,Population Tubulin-Different-Phenotype (%),[3],19%
same,Total Cell Count,[3],187
same,Population Apoptotic (%),[4],21%
same,Population Healthy Nuclei (%),[4],51%
same,Population Membrane Permeable-Phenotype (%),[4],4%
same,Population Mitochondria Different-Phenotype (%),[4],1%
same,Population Mitotic Cells (%),[4],78%
same,Population Pyknosed Nuclei (%),[4],33%
same,Population Tubulin-Different-Phenotype (%),[4],47%
same,Total Cell Count,[4],128
same,Population Apoptotic (%),[5],36%
same,Population Fragmented Nuclei (%),[5],16%
same,Population Healthy Nuclei (%),[5],70%
same,Population Hoechst High Intensity Objects (%),[5],0%
same,Population Membrane Permeable-Phenotype (%),[5],0%
same,Population Mitochondria Different-Phenotype (%),[5],5%
same,Population Mitotic Cells (%),[5],63%
same,Population Normal (%),[5],99%
same,Population Pyknosed Nuclei (%),[5],12%
same,Population Tubulin-Different-Phenotype (%),[5],23%
same,Total Cell Count,[5],152
same,Population Apoptotic (%),[6],47%
same,Population Fragmented Nuclei (%),[6],40%
same,Population Healthy Nuclei (%),[6],41%
same,Population Hoechst High Intensity Objects (%),[6],10%
same,Population Membrane Permeable-Phenotype (%),[6],4%
same,Population Mitochondria Different-Phenotype (%),[6],10%
same,Population Mitotic Cells (%),[6],52%
same,Population Normal (%),[6],89%
same,Population Pyknosed Nuclei (%),[6],18%
same,Population Tubulin-Different-Phenotype (%),[6],60%
same,Total Cell Count,[6],125
same,Population Apoptotic (%),[7],66%
same,Population Fragmented Nuclei (%),[7],14%
same,Population Healthy Nuclei (%),[7],75%
same,Population Hoechst High Intensity Objects (%),[7],5%
same,Population Membrane Permeable-Phenotype (%),[7],0%
same,Population Mitochondria Different-Phenotype (%),[7],3%
same,Population Mitotic Cells (%),[7],33%
same,Population Normal (%),[7],94%
same,Population Pyknosed Nuclei (%),[7],10%
same,Population Tubulin-Different-Phenotype (%),[7],19%
same,Total Cell Count,[7],189
same,Population Apoptotic (%),[8],22%
same,Population Fragmented Nuclei (%),[8],17%
same,Population Healthy Nuclei (%),[8],53%
same,Population Hoechst High Intensity Objects (%),[8],6%
same,Population Membrane Permeable-Phenotype (%),[8],2%
same,Population Mitochondria Different-Phenotype (%),[8],0%
same,Population Mitotic Cells (%),[8],77%
same,Population Normal (%),[8],93%
same,Population Pyknosed Nuclei (%),[8],28%
same,Population Tubulin-Different-Phenotype (%),[8],44%
same,Total Cell Count,[8],133
same,Population Apoptotic (%),[9],76%
same,Population Fragmented Nuclei (%),[9],22%
same,Population Healthy Nuclei (%),[9],68%
same,Population Hoechst High Intensity Objects (%),[9],3%
same,Population Membrane Permeable-Phenotype (%),[9],0%
same,Population Mitochondria Different-Phenotype (%),[9],5%
same,Population Mitotic Cells (%),[9],23%
same,Population Normal (%),[9],96%
same,Population Pyknosed Nuclei (%),[9],8%
same,Population Tubulin-Different-Phenotype (%),[9],26%
same,Total Cell Count,[9],156
same,Population Apoptotic (%),[10],50%
same,Population Fragmented Nuclei (%),[10],33%
same,Population Healthy Nuclei (%),[10],55%
same,Population Hoechst High Intensity Objects (%),[10],11%
same,Population Membrane Permeable-Phenotype (%),[10],4%
same,Population Mitochondria Different-Phenotype (%),[10],7%
same,Population Mitotic Cells (%),[10],50%
same,Population Normal (%),[10],88%
same,Population Pyknosed Nuclei (%),[10],11%
same,Population Tubulin-Different-Phenotype (%),[10],59%
same,Total Cell Count,[10],136
same,Population Apoptotic (%),[11],62%
same,Population Fragmented Nuclei (%),[11],14%
same,Population Healthy Nuclei (%),[11],72%
same,Population Hoechst High Intensity Objects (%),[11],1%
same,Population Membrane Permeable-Phenotype (%),[11],0%
same,Population Mitochondria Different-Phenotype (%),[11],0%
same,Population Mitotic Cells (%),[11],37%
same,Population Normal (%),[11],98%
same,Population Pyknosed Nuclei (%),[11],13%
same,Population Tubulin-Different-Phenotype (%),[11],19%
same,Total Cell Count,[11],179
same,Population Apoptotic (%),[12],42%
same,Population Fragmented Nuclei (%),[12],27%
same,Population Healthy Nuclei (%),[12],56%
same,Population Hoechst High Intensity Objects (%),[12],7%
same,Population Membrane Permeable-Phenotype (%),[12],10%
same,Population Mitochondria Different-Phenotype (%),[12],5%
same,Population Mitotic Cells (%),[12],57%
same,Population Normal (%),[12],92%
same,Population Pyknosed Nuclei (%),[12],16%
same,Population Tubulin-Different-Phenotype (%),[12],47%
same,Total Cell Count,[12],140
